Experimental data reported in paper PMC3979326 (Science signaling, 2012).
Square brackets hold non-standard residues; d marks the D form. Ends that are not written are not given here. pY = N[C@@H](Cc1ccc(OP(=O)(O)O)cc1)C(=O)O

Key:
[1] = tested on: Gβγ-mediated activation of Akt via PI3Kβ; experiment: Gβγ-mediated Akt activation; type: cell-based; conditions: for effect on Gβγ-mediated increase in Akt phosphorylation at Thr308: 30 μM peptide, Fig. 5A, fig. S7A; for effect on Gβγ-dependent activation of Akt (need for cell entry): fig. S7C, labeled versus unlabeled peptide
Outline: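 HEK 293 cells were grown in DMEM with 10% FBS and transfected with human p85α, myc-p110β, myc-Akt, with or without FLAG-Gβ1 and HA-Gγ2. After overnight serum starvation, cells received myristoylated peptide (30 µM final, from DMSO stock) or TGX-221 (50 nM) for 30 min before lysis. Anti-myc immunoprecipitates were blotted for Akt and pT308-Akt, and the pAkt:total Akt ratio was quantified.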

[2] = tested on: EGF-dependent activation of Akt (RTK-mediated activation of PI3Kβ); experiment: EGF-dependent Akt activation; type: cell-based; conditions: intact cells, cell line not named; fig. S7B
[3] = tested on: PC3 cells (PTEN-null prostate cancer); experiment: MTT proliferation, PC3 cells; type: cell-based; conditions: 30 μM peptides, 200 nM TGX221, means ± SEM of three experiments, Fig. 6A
532KK-DD mutant PI3Kβ = experiment: Lipid kinase activity, 532KK-DD mutant PI3Kβ; type: biochemical, human; conditions: pY (substrate stock 900 nM); compared with wild-type; Fig. 1F, S4A, S4B
Outline: (§1)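 Recombinant PI3Kβ from baculovirus-infected insect cells was assayed on lipid vesicles at 1 mg/ml final (5% PIP2, 20% PS, 45% PE, 15% DOPC, 10% cholesterol, 5% sphingomyelin, by weight). Threefold enzyme stocks were 75 nM in Hepes pH 7.5, MgCl2, EDTA. Threefold substrate stocks carried 900 nM RTK-pY and/or 1.5 µM Gβ1γ2. The read-out was 32P-PIP3 captured on nitrocellulose, washed in 1 M NaCl/1% phosphoric acid.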

loop-swap mutant PI3Kβ = experiment: Lipid kinase activity, loop-swap mutant PI3Kβ; type: biochemical, human; conditions: pY (substrate stock 900 nM); compared with wild-type; Fig. 1F, S4A, S4B
Outline: as §1

[4] = tested on: p110β–Gβ-p85α-icSH2–Gγ-C68S fusion heterotrimer; experiment: Lipid kinase activity, fusion heterotrimer; type: biochemical, human; conditions: fig. S3A
p110β = conditions: ref [7]; cited from earlier work
[5] = tested on: p110β with p85-i or p85-ic; experiment: Activity of p110β with p85 truncation constructs; type: biochemical; conditions: p85-i (iSH2 only) or p85-ic (iSH2-cSH2); fig. S9
wild-type PI3Kβ = experiment: Lipid kinase activity, wild-type PI3Kβ from insect cells; type: biochemical, human; conditions: no pY; Fig. 1F
Outline: as §1

[6] = tested on: 532KK-DD mutant PI3Kβ in HEK 293E cells; experiment: Gβγ-mediated Akt activation, 532KK-DD mutant PI3Kβ; type: cell-based, human; conditions: myc-Akt, Western blot, Fig. 2A
Outline: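 HEK 293E cells were transfected with human p85α, mutant myc-p110β and myc-Akt, with or without FLAG-Gβ1 and HA-Gγ2, then serum-starved overnight. After anti-myc immunoprecipitation, pT308-Akt and total Akt were blotted and quantified by densitometry or infrared imaging. The pAkt:total Akt ratio is expressed as percent of basal.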

adenylyl cyclase 2 = experiment: Adenylyl cyclase assay, synergistic activation by Gβγ and Gαs; type: biochemical; conditions: 30 μM; 20 nM each Gαs and Gβγ; Sf9 membranes; 10 min at 30°C; fig. S8B
PLC-β = experiment: Gβγ-mediated PLC-β activation in cells; type: cell-based; conditions: COS-7 cells, 30 μM, 30 min before LiCl; [3H]inositol phosphates; fig. S8C
Outline: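 COS-7 cells were transiently transfected with or without Gβγ plasmids. Reactions were stopped with ice-cold 50 mM formic acid and neutralised with 150 mM NH4OH after lysis. [3H]inositol phosphates were isolated on Dowex columns and quantified.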

[7] = tested on: NIH3T3 cells expressing p110β and p85α; experiment: Boyden chamber migration, PI3Kβ-expressing NIH3T3 cells; type: cell-based
[8] = tested on: NIH3T3 cells transfected with p110β and p85α; experiment: Focus formation assay, PI3Kβ-transfected NIH3T3 cells; type: cell-based; conditions: 30 μM peptide; two weeks; crystal violet; Fig. 5D
Outline: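 NIH 3T3 cells were plated at 2×10^5 cells/well and transfected with myc-p110β and p85α plasmids. Cells were grown two weeks with medium changed every two days, with myristoylated peptide at 30 µM in the medium throughout. Cells were then fixed and stained with crystal violet, and foci were counted per well.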

[9] = tested on: NIH3T3 cells transfected with 12V-Ras; experiment: Soft agar colony formation, oncogenic Ras; type: cell-based; conditions: Fig. 5E
Outline: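 Transfected NIH 3T3 cells were grown in DMEM with 10% calf serum. Two days after transfection, 2,500 cells/well were plated in 0.3% top agar over 0.6% bottom agar. Myristoylated peptide was present at 30 µM in both gels and the medium. Colonies were counted 3 weeks later.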

[10] = tested on: NIH3T3 cells transfected with p110β and p85α (PI3Kβ-dependent transformation); experiment: Soft agar colony formation, PI3Kβ-transfected NIH3T3 cells; type: cell-based
[11] = tested on: PC3 cells co-cultured with macrophages; experiment: Collagen invasion assay, macrophage-dependent PC3 invasion; type: cell-based; conditions: collagen I gel, 24 hours, confocal microscopy; two experiments; Fig. 6D
Outline: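 BAC-1.2F5 macrophages and PC-3 cells were vitally labelled with red and green CellTracker dyes and co-cultured at 2.5:1. After attachment, cells were overlaid with collagen I gel and incubated 24 h with or without test peptide. Invasion into the 3D gel was quantified by laser scanning confocal detection of dye fluorescence.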

[12] = tested on: LPA-stimulated Akt phosphorylation in NIH3T3 cells; experiment: LPA-stimulated Akt activation; type: cell-based; conditions: 30 μM peptide, 10 nM LPA for 5 min, Western blot, Fig. 5B
p101–p110γ dimer = experiment: Gβγ-dependent activation of class IB PI3K; conditions: fig. S8A
p110β protein = experiment: Abundance of p110β protein in cells; type: cell-based; conditions: Fig. 5, C and D
PC3 cells = experiment: Boyden chamber chemotaxis, PC3 cells; type: cell-based; conditions: 10% FBS, 20 μM (Fig. 6C legend), three experiments
Outline: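 PC-3 cells (5×10^4) were seeded on inserts with 8.0 µm pores. The upper chamber held serum-free medium with DMSO or myristoylated test peptide. The lower chamber held medium with 10% FBS plus DMSO or peptide.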

p110β–Rab5 binding = experiment: Rab5 pulldown assay; conditions: GST-Rab5 pulldown; fig. S8, E and F
Outline: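 HEK 293T cells were transfected with wild-type or mutant myc-p110β plus p85α. Lysates were incubated with GTPγS-Rab5 or GST beads, washed, and bound proteins blotted.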

[13] = tested on: NIH3T3 cells transfected with plasmid encoding PI3Kβ; experiment: Proliferation of PI3Kβ-transfected NIH3T3 cells; type: cell-based; conditions: fig. S7D
PLCβ3 = experiment: In vitro Gβγ-mediated activation of PLCβ; type: biochemical; conditions: PLCβ3 1 nM, 10 min at 30°C, [3H]PIP2; fig. S8D
Outline: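 Reactions used recombinant PLCβ3 with a range of peptide concentrations, with or without 200 nM Gαq and with or without Gβγ. Buffer was 20 mM Hepes pH 7.2, 70 mM KCl, 3 mM EGTA, 10 mM NaF, 20 µM AlCl3, 5 mM MgCl2. Substrate was 33 µM PIP2/333 µM PE with [3H]PIP2, free Ca2+ 200 nM. Reactions were stopped with 10% TCA plus BSA, and supernatant counted by scintillation.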

p101–p110γ dimer (PI3Kγ) = experiment: Lipid kinase activity, immunopurified p101–p110γ, Gβγ-stimulated; type: biochemical; conditions: 1 μM p110β-peptide or QEHA, 10 μM SIGK; 200 nM Gβγ; lipid kinase assay
Outline: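 Peptides were prepared in 20 mM Tris-HCl pH 7.4, 10 mM NaCl: test peptide 1 µM, scrambled 1 µM, SIGK 10 µM, QEHA 1 µM. Each was preincubated with 200 nM recombinant lipidated Gβγ for 30 min on ice, then with lipid vesicles 10 min on ice. Immunopurified PI3Kγ was added for 10 min before the kinase assay. Data are means ± SEM of triplicates, representative of two to three experiments.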

Cc1cc(C(C)Nc2ccccc2)c2nc(N3CCOCC3)cc(=O)n2c1 (stereo not drawn) [TGX221, reference compound]
effect on Gβγ-dependent Akt activation (TGX-221) ([1]; HEK 293E cells with p110β, p85α, myc-Akt, Gβ1γ2, TGX-221 50 nM, 30 min, fig. S5A): specifically inhibited | effect on EGF-dependent activation of Akt [2]: substantial inhibitory effect | effect on PC3 cell proliferation [3]: unaffected

ESDGG[pY]MDMSKDESID[pY]VPMLDMKGDIKYADIE
activation of mutant PI3Kβ by pY (532KK-DD) (532KK-DD mutant PI3Kβ): activated to a similar extent | activation of mutant PI3Kβ by pY (loop-swap) (loop-swap mutant PI3Kβ): activated to a similar extent | stimulation of fusion heterotrimer [4]: could be stimulated

Gβγ: Recombinant human Gβ1, N-terminally hexahistidine-tagged bovine wild-type Gγ2
pT308-Akt in presence of exogenous Gβγ, wild-type PI3Kβ ([1]; HEK 293E cells, wild-type PI3Kβ, myc-Akt, Western blot, Fig. 2A): marked increase | stimulation of p110β in the absence of p85 (p110β): stimulates p110β | stimulation of p110β associated with p85-i or p85-ic [5]: stimulates p110β | stimulation of fusion heterotrimer [4]: could be stimulated | PI3Kβ activation by Gβγ in the absence of pY (wild-type PI3Kβ): activated PI3Kβ in the absence of pY | Akt activation in presence of exogenous Gβγ, 532KK-DD mutant [6]: complete loss of Akt activation

KAAEIASSDSANVSSRGGKKFLPV [myristoylated p110β-peptide]
effect on synergistic activation of adenylyl cyclase by Gβγ and Gαs (adenylyl cyclase 2): no effect | effect on Gβγ-mediated activation of PLC-β in cells (PLC-β): no effect | effect on enhanced migration of PI3Kβ-transfected NIH3T3 cells ([7]; Boyden chamber towards 10% FBS, 24 hours, 30 μM, Fig. 5F): blocked the enhanced migration | effect on PI3Kβ-dependent transformation, focus formation [8]: inhibited | effect on Gβγ-mediated increase in Akt phosphorylation at Thr308 ([1]; 30 min, Western blot): completely inhibited | effect on Gβγ-dependent activation of Akt (need for cell entry) ([1]; listed as myristoylated): inhibited Gβγ-dependent activation of Akt | effect on cellular transformation by oncogenic Ras [9]: no effect | effect on PI3Kβ-dependent transformation, soft agar colony formation ([10]; 30 μM peptide in gels and media, colonies counted after 3 weeks, Fig. 5C): inhibited | effect on EGF-dependent activation of Akt [2]: no effect | effect on macrophage-dependent PC3 cell invasion [11]: blocked | effect on LPA-stimulated increase in Akt phosphorylation at Thr308 [12]: completely inhibited | effect on Gβγ-dependent activation of class IB PI3K (p101–p110γ) (p101–p110γ dimer): no effect | effect on abundance of p110β protein (p110β protein): did not reduce the abundance of p110β protein | effect on chemotaxis of PC3 cells toward serum (PC3 cells): inhibited the chemotaxis | effect on binding of p110β to Rab5 (p110β–Rab5 binding): no effect | effect on proliferation of PI3Kβ-transfected NIH3T3 cells [13]: neither the myristoylated peptide nor pertussis toxin inhibited the proliferation | effect on PC3 cell proliferation [3]: proliferation was inhibited

KAAEIASSDSANVSSRGGKKFLPV [p110β-peptide]
effect on Gβγ-mediated activation of PLC-β in vitro (PLCβ3): no effect | effect on Gβγ-dependent activation of Akt (need for cell entry) ([1]; listed as unlabeled peptide): no such effect | effect on Gβγ-mediated activation of p101–p110γ dimers (p101–p110γ dimer (PI3Kγ)): no effect on Gβγ-mediated activation of p101–p110γ dimers

NGAEKVGSADSKSIAFVSLKARSP [myristoylated scrambled peptide, reference compound]
effect on PI3Kβ-dependent transformation, focus formation [8]: but not the myristoylated scrambled peptide, inhibited | effect on Gβγ-mediated increase in Akt phosphorylation at Thr308 ([1]; 30 min, Western blot): minimal effects | effect on LPA-stimulated increase in Akt phosphorylation at Thr308 [12]: minimal effects | effect on PC3 cell proliferation [3]: unaffected

QEHAQEPERQYMHIGTMVEFAYALVGK
effect on Gβγ-mediated activation of p101–p110γ dimers (p101–p110γ dimer (PI3Kγ)): inhibited

SIGKAFKILGYPDYD
effect on Gβγ-mediated activation of p101–p110γ dimers (p101–p110γ dimer (PI3Kγ)): inhibited

pertussis toxin [reference compound]
effect on wild-type p110β-enhanced migration ([7]; pertussis toxin, fig. S6, B and C): inhibited | effect on wild-type p110β-enhanced transformation ([10]; pertussis toxin, NIH3T3 cells, fig. S6, B and C): inhibited | effect on proliferation of PI3Kβ-transfected NIH3T3 cells [13]: neither the myristoylated peptide nor pertussis toxin inhibited the proliferation | effect on PC3 cell proliferation [3]: proliferation was inhibited
